Test results published in ChEMBL document CHEMBL4837237, “Broomeanamides: Cyclic Octapeptides from an Isolate of the Fungicolous Ascomycete Sphaerostilbella broomeana from India” (J Nat Prod, 2021).
≈ marks a conversion by molar mass, not a printed value. Calls of active or inactive are those of the source. The rule behind the calls is not given here. Square brackets hold non-standard residues; d marks the D form. Peptide text beside a SMILES is read from it. ξ: configuration not given here. NMeF = CN[C@@H](Cc1ccccc1)C(=O)O; Ile(3ξ) = CCC(C)[C@H](N)C(=O)O; NMeL = CN[C@@H](CC(C)C)C(=O)O; NMeV = CN[C@H](C(=O)O)C(C)C

Legend:
Staphylococcus aureus [1] = experiment: Antibacterial activity against Staphylococcus aureus ATCC 29213 assessed as bacterial growth inhibition at 50 ug/disk measured after 24 to 72 hrs by disk diffusion assay; assay type: functional, organism-based; settings: time 24-72 hrs
Outline: (§1)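 Agar disk diffusion. Inoculum suspension (1–3 mL) mixed into 100 mL autoclaved medium cooled to 45 °C: yeast malt agar for the yeast, tryptic soy agar for the bacterium. Poured as 5 mL plates. 6.25 mm paper disks loaded with 50 μg sample, solvent evaporated. Incubated at room temperature 24–72 h. Amphotericin or gentamicin at 25 μg/disk as positive controls.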

Candida albicans [2] = experiment: Antifungal activity against Candida albicans ATCC10231 assessed as fungal growth inhibition at 50 ug/disk measured after 24 to 72 hrs by disk diffusion assay; assay type: functional, organism-based; settings: time 24-72 hrs; outline: as §1
Cryptococcus neoformans [3] = experiment: Antifungal activity against Cryptococcus neoformans H99 assessed as fungal growth inhibition incubated for 48 hrs at 23 degC by alamarBlue dye based assay; assay type: functional
Outline: (§2)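 Broth MIC, modified CLSI method. Overnight cultures diluted to OD600 0.8 in PBS, then 1000-fold in MOPS-buffered RPMI-1640. Exposed to serial dilutions from 0.25 to 128 μM. Growth read by adding 10% alamarBlue. S. aureus ATCC 43300: 24 h at 37 °C. C. albicans ATCC 10231: 48 h at 23 °C. C. neoformans H99: 48 h at 23 and at 37 °C. Controls: chlortetracycline + streptomycin (bacterium), amphotericin B (fungi).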

Cryptococcus neoformans [4] = experiment: Antifungal activity against Cryptococcus neoformans H99 assessed as fungal growth inhibition incubated for 48 hrs at 37 degC by alamarBlue dye based assay; assay type: functional; outline: as §2
Staphylococcus aureus [5] = experiment: Antibacterial activity against Staphylococcus aureus ATCC 43300 assessed as bacterial growth inhibition incubated for 24 hrs by alamarBlue dye based assay; assay type: functional; outline: as §2
Candida albicans [6] = experiment: Antifungal activity against Candida albicans ATCC 10231 assessed as fungal growth inhibition incubated for 48 hrs by alamarBlue dye based assay; assay type: functional; outline: as §2

| MIC (Cryptococcus neoformans [3]) [µg/mL] | MIC (Cryptococcus neoformans [4]) [µg/mL] | MIC (Staphylococcus aureus [5]) [µg/mL] | MIC (Candida albicans [6]) [µg/mL] | Structure (SMILES) | Activity (Staphylococcus aureus [1]) | Activity (Candida albicans [2]) |
| --- | --- | --- | --- | --- | --- | --- |
| – | – | – | – | O=C1N/C(=C\c2ccccc2)C(=O)N2CCCC12 (configuration not stated) | inactive | inactive |
| – | – | – | – | O=C1/C(=C/c2ccccc2)NC(=O)C2(O)CCCN12 (configuration not stated) | inactive | inactive |
| 0.85 (≈ 0.92 µM) | 0.85 (≈ 0.92 µM) | – | – | C[C@@H]1[C@H](O)[C@@H](C)/C=C/C=C/C=C/C=C/C=C/C=C/C=C/[C@H](O[C@@H]2O[C@H](C)[C@@H](O)[C@H](N)[C@@H]2O)C[C@@H]2O[C@](O)(C[C@@H](O)C[C@@H](O)[C@H](O)CC[C@@H](O)C[C@@H](O)CC(=O)O[C@H]1C)C[C@H](O)[C@H]2C(=O)O [AMPHOTERICIN B] | – | – |
| – | – | – | – | CC(C)C[C@H]1C(=O)N[C@@H](C(C)C)C(=O)N2CCC[C@H]2C(=O)N(C)[C@@H](Cc2ccccc2)C(=O)N[C@@H](C)C(=O)N(C)[C@@H](C(C)C)C(=O)N(C)[C@@H](CC(C)C)C(=O)N[C@@H](C(C)C)C(=O)N1C (cyclo(A[NMeV][NMeL]V[NMeL]VP[NMeF])) | Active | – |
| 128 (≈ 141 µM) | 8 (≈ 8.8 µM) | 128 (≈ 141 µM) | 64 (≈ 70.4 µM) | CCC(C)[C@@H]1NC(=O)[C@H](CC(C)C)N(C)C(=O)[C@H](C(C)C)N(C)C(=O)[C@H](C)NC(=O)[C@H](Cc2ccccc2)N(C)C(=O)[C@@H]2CCCN2C(=O)[C@H](C(C)C)NC(=O)[C@H](CC(C)C)N(C)C1=O (some centres not stated) (cyclo(A[NMeV][NMeL][Ile(3ξ)][NMeL]VP[NMeF])) | Active | Active |
| – | – | – | – | O=C1N[C@@H](Cc2ccccc2)C(=O)N2CCC[C@@H]12 | inactive | inactive |
| – | – | – | – | CN1C(=O)C2CCCN2C(=O)/C1=C/c1ccccc1 (configuration not stated) | inactive | inactive |
